# Measurements: ChEMBL document CHEMBL1152806, “Discovery of a potent, selective, and orally efficacious pyrimidinooxazinyl bicyclooctaneacetic acid diacylglycerol acyltransferase-1 inhibitor” (J Med Chem, 2009)
# Calls of active or inactive are those of the source. The rule behind the calls is not given here.
# How the values were obtained:
# [1] = Apparent permeability from apical to basolateral side in MDCK cells at 10 uM; assay type: ADME, cell-based, Canis lupus familiaris; conditions: dog, read-out: permeability
# Outline: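 Cultured MDCK cells incubated with compound at 10 µM; apparent permeability (Papp, ×10^-6 cm/s) measured in both apical-to-basolateral and basolateral-to-apical directions.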
# [2] = molecular target: T1, Diacylglycerol O-acyltransferase 1 (Rattus norvegicus, UniProt Q9ERM3); assay: Inhibition of rat microsomal DGAT1 by liquid scintillography
# T1 sequence (Q9ERM3 whole entry): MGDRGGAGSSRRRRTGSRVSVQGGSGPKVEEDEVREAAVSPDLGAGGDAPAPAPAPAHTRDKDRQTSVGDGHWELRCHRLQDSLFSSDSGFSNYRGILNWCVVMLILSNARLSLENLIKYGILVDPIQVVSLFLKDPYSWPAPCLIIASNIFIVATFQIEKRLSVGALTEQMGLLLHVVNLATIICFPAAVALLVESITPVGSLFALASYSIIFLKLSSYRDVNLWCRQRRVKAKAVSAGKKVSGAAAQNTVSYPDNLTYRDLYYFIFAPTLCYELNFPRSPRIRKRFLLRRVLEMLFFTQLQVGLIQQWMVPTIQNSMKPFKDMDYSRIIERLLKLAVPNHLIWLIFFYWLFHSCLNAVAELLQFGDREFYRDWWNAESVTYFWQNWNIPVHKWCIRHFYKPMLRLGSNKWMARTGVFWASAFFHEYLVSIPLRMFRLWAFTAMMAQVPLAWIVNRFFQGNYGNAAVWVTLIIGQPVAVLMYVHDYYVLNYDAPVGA
# [3] = Bioavailability in marmosets at 1 to 3 mg/kg; assay type: ADME, organism-based; conditions: callitrichinae sp., in vivo
# [4] = Bioavailability in dog at 1 to 3 mg/kg; assay type: ADME, organism-based, Canis lupus familiaris; conditions: in vivo
# Hepatocyte [5] = assay: Metabolic stability in rat hepatocytes assessed as conversion to acyl glucuronide form after 2 hrs; assay type: ADME, cell-based
# [6] = Half life in rat at 1 to 3 mg/kg, po; assay type: ADME, organism-based; parameters: dose 1-3 mg/kg, route oral; conditions: in vivo
# [7] = Metabolic stability in dog assessed as urinary excretion of acyl glucuronide form after 2 hrs; assay type: ADME, Canis lupus familiaris, Urine
# Outline: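 Parent-related material excreted as acyl glucuronide measured in a 2 h urine sample collected after dosing in dog.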
# [8] = Metabolic stability in human alamethicin-activated microsomes assessed as conversion to acyl glucuronide form after 1 hr; assay type: ADME, Microsome
# [9] = Volume of distribution at steady state in dog at 1 to 3 mg/kg; assay type: ADME, organism-based, Canis lupus familiaris; parameters: dose 1-3 mg/kg; conditions: in vivo, read-out: Vdss
# [10] = Half life in rat at 1 to 3 mg/kg, iv; assay type: ADME, organism-based; parameters: dose 1-3 mg/kg, route intravenous; conditions: in vivo
# CYP3A4 = CYP3A4 (Homo sapiens, UniProt P08684); assay: Inhibition of CYP3A4 at 30 uM; assay type: ADME
# Plasma = assay: Fraction unbound in dog plasma by LC-UVMS; assay type: ADME, cell-free, Canis lupus familiaris
# Outline: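 Equilibrium dialysis in plasma of the relevant species at 37 °C; free and bound drug quantified by LC-UVMS; reported as % free.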
# Rattus norvegicus [11] = assay: Reduction of adipose triacylglycerol synthesis in 14 hrs fasted Han-Wistar rat assessed as decrease in ratio of [3H]palmitic acid incorporation in to TAG and DAG at 3 mg/kg, po after 1.5 hrs relative to control; assay type: functional; parameters: scale not given: the % may be the effect or the level left
# Outline: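 Male Han-Wistar rats (~300 g) on chow diet were given compound by oral gavage, suspended in HPMC/Tween. At 1.5 h they were anaesthetised with inactin and a bolus of [3H]-palmitic acid was given via a jugular cannula. Epididymal fat was taken 20 min later, homogenised in duplicate with [14C]-oleic acid internal standard, and lipids separated by HPLC. Result is % reduction of the TAG/DAG label ratio versus vehicle; n = 10.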
# HuTu80 = assay: Inhibition of triacylglycerol synthesis in human HuTu 80 cells after 30 mins; assay type: functional, cell-based; conditions: HuTu80, 0.5 h
# Outline: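 Confluent HuTu 80 cells in serum-free medium, preincubated 30 min with compound (0.1% DMSO final). Then given 0.12 mM sodium oleate plus 1 µCi/mL 14C-oleate complexed to 0.03 mM BSA. Cells solubilized in SDS and lipids extracted; 14C in triacylglycerol measured by normal-phase HPLC with radio-flow detection. Lowry protein determined.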
# [12] = Volume of distribution at steady state in marmosets at 1 to 3 mg/kg; assay type: ADME, organism-based; parameters: dose 1-3 mg/kg; conditions: callitrichinae sp., in vivo; read-out: Vdss
# [13] = Half life in marmosets at 1 to 3 mg/kg, iv; assay type: ADME, organism-based; parameters: dose 1-3 mg/kg, route intravenous; conditions: callitrichinae sp., in vivo
# Hepatocyte [14] = assay: Metabolic stability in human hepatocytes assessed as conversion to acyl glucuronide form after 2 hrs; assay type: ADME, cell-based
# Rattus norvegicus [15] = assay: Reduction of plasma triacylglycerol excursion in 14 hrs fasted Han-Wistar rat at 1 mg/kg, po treated 2 hrs before bolus corn oil administration measured 1.5 hrs post corn oil challenge by oral lipid tolerance test relative to control; assay type: functional; parameters: scale not given: the % may be the effect or the level left
# Outline: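 Male Han-Wistar rats (~230 g) on chow diet were fasted 14 h and given compound by oral gavage, suspended in HPMC/Tween. A corn oil bolus (5 mL/kg) followed 2 h later. After 1.5 h, blood was drawn from the abdominal vena cava and plasma TAG measured colorimetrically (GPO-PAP). Result is % reduction versus vehicle-treated controls; n = 6.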
# [16] = Bioavailability in rat at 1 to 3 mg/kg; assay type: ADME, organism-based; conditions: in vivo
# [17] = Metabolic stability in dog alamethicin-activated microsomes assessed as conversion to acyl glucuronide form after 1 hr; assay type: ADME, Canis lupus familiaris, Microsome
# [18] = molecular target: T2, Sterol O-acyltransferase 1 (Homo sapiens, UniProt P35610); assay: Inhibition of human ACAT1 by liquid scintillography
# T2 sequence (P35610 whole entry): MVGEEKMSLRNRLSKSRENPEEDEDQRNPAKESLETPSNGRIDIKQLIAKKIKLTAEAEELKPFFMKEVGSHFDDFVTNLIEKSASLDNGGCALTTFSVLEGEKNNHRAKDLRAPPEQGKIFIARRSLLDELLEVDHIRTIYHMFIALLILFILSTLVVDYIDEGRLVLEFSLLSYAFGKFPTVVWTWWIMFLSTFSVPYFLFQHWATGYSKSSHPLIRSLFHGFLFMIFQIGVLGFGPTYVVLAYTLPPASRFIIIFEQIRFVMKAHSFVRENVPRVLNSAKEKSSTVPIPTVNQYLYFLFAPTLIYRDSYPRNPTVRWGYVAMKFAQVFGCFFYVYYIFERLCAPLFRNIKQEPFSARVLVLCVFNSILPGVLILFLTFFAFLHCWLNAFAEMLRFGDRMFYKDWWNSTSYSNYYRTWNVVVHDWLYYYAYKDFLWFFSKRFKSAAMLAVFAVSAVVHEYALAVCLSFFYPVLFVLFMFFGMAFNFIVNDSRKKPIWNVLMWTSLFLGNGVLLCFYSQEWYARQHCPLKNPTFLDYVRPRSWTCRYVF
# Mus musculus = assay: Inhibition of dietary-induced obesity in obese […] mouse model assessed as reduction in body weight at 20 mg/kg, po qd for 3 days relative to start weight; assay type: functional, organism-based; parameters: dose 20 mg/kg
# Outline: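 Female C57BL/6 mice fed high-calorie cafeteria diet for 15 weeks to about 29 g, randomized into groups of 12. Oral gavage (10 mL/kg) once daily for 3 days, 2 h before the dark phase. Body weight recorded daily before dosing and expressed as percent change from day 0, compared with vehicle-treated diet-matched controls.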
# [19] = Plasma clearance in rat at 1 to 3 mg/kg; assay type: ADME, organism-based; parameters: dose 1-3 mg/kg
# [20] = Lipophilicity, log D of the compound; assay type: physicochemical; conditions: octanol/water
# [21] = Half life in dog at 1 to 3 mg/kg, po; assay type: ADME, organism-based, Canis lupus familiaris; parameters: dose 1-3 mg/kg, route oral; conditions: in vivo
# CYP3A4, sequence (P08684 whole entry): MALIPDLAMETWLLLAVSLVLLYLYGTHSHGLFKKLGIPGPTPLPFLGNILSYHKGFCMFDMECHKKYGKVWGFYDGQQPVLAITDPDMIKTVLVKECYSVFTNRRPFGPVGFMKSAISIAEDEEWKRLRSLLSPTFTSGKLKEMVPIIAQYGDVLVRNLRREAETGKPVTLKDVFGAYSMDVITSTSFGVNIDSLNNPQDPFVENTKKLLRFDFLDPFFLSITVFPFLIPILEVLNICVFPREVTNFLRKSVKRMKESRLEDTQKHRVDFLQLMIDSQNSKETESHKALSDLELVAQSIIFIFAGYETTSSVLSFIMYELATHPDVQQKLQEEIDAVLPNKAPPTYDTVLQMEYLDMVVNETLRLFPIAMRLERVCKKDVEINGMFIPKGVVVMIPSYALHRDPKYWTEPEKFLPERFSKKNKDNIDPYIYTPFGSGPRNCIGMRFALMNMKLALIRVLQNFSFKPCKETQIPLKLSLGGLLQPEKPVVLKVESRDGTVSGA
smiles,measurement,setting,value
CC1(C)Oc2ncnc(N)c2N=C1c1ccc(C23CCC(CC(=O)O)(CC2)CC3)cc1,Papp A→B at 10 µM,[1],18 ×10⁻⁶ cm/s
same,IC50,[2],9 nM
same,bioavailability,[3],61%
same,bioavailability,[4],> 100%
same,Stability,Hepatocyte [5],18%
same,half-life,[6],5.4 h
same,Stability,[7],82%
same,Stability,[8],25%
same,Vd,[9],1 L/kg
same,half-life,[10],7 h
same,inhibition at 30 µM,CYP3A4,< 25%
same,Fu,Plasma,0.6%
same,Activity,Rattus norvegicus [11],57%
same,IC50,HuTu80,3 nM
same,Vd,[12],0.88 L/kg
same,half-life,[13],13 h
same,Stability,Hepatocyte [14],17%
same,Activity,Rattus norvegicus [15],72%
same,bioavailability,[16],72%
same,Stability,[17],76%
same,IC50,[18],5200 nM
same,Activity,Mus musculus,Active
same,clearance,[19],1.5 mL/min/kg
same,logD,[20],1.9
same,half-life,[21],9.9 h
